In ChEMBL document CHEMBL1138035, “Antitumor agents. 250. Design and synthesis of new curcumin analogues as potential anti-prostate cancer agents” (J Med Chem, 2006):

How the values were obtained:
[1] = molecular target: T1, Androgen receptor (Homo sapiens) (UniProt P10275); assay: Antiandrogenic activity against human LNCaP cell line by AR transactivation assay in presence of […] at 3 uM; type: functional, cell-based
T1 sequence (whole entry): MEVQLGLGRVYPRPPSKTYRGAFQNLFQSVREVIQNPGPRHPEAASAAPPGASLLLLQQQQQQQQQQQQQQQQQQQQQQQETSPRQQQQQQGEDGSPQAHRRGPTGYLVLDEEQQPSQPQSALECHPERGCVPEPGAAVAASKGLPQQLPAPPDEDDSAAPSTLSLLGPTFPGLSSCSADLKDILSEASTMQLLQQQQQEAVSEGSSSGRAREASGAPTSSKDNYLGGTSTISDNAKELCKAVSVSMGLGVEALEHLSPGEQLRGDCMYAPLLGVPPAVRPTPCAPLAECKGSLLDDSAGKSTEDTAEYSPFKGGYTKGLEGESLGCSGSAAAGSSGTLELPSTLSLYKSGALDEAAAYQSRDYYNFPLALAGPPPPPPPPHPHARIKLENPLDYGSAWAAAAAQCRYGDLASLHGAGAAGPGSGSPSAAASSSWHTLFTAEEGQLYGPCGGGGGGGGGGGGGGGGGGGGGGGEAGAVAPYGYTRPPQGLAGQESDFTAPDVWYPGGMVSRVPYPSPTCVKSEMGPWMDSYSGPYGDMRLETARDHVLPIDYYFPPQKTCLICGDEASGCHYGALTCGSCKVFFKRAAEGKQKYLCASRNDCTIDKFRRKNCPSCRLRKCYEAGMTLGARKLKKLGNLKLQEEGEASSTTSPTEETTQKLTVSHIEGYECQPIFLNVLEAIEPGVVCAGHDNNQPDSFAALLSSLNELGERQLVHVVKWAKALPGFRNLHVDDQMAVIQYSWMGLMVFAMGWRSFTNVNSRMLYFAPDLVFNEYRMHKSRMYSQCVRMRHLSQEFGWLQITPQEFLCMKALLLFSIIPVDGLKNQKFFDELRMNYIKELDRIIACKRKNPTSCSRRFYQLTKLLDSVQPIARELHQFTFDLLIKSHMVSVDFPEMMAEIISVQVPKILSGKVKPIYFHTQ
Outline: (§1)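 LNCaP cells (endogenous mutant AR), kept in RPMI with 10% fetal calf serum and antibiotics, were plated 48 h before transfection. They were transfected for 5 h (SuperFect) with MMTV-luciferase reporter plus pRL-SV40 internal control, then moved to RPMI with 10% charcoal dextran-stripped serum. After 24 h, cells got 1 nM DHT plus compound for 24 h. Read-out was dual luciferase normalized to the internal control, as % of DHT-alone transactivation.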

[2] = tested on: LNCaP; assay: Cytotoxicity against human LNCaP cell line; type: functional, cell-based
[3] = tested on: PC-3; assay: Cytotoxicity against human PC3 cell line; type: functional, cell-based
[4] = molecular target: T1, Androgen receptor (Homo sapiens); assay: Antiandrogenic activity against human PC3 cell line transfected with wild-type AR by AR transactivation assay in presence of […] at 3 uM; type: functional, cell-based; conditions: PC-3
Outline: (§2)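 PC-3 host cells (no functional AR), kept in DMEM with 10% fetal calf serum and antibiotics, were plated 24 h before transfection. They were transfected for 5 h (SuperFect) with wild-type AR plasmid pSG5AR, MMTV-luciferase reporter and pRL-SV40 control, then moved to DMEM with 10% charcoal-stripped serum. After 24 h, cells got 1 nM DHT plus compound for 24 h. Dual-luciferase signal was normalized to the internal control and given as % of DHT-only.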

[5] = tested on: PC-3; assay: Inhibition of growth of human PC3 cell line at 20 ug/ml; type: functional
Outline: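 Growth assay in human prostate cancer cells (LNCaP in RPMI, PC-3 in DMEM, each with 10% fetal calf serum and antibiotics). Cells were exposed to compound for 2 days. Value is % inhibition of cell growth at 20 μg/ml. Variation between replicate experiments was ≤5%.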

[6] = molecular target: T1, Androgen receptor (Homo sapiens); assay: Antiandrogenic activity against human PC3 cell line transfected with wild-type AR by AR transactivation assay in presence of […] at 5 uM; type: functional, cell-based; conditions: PC-3; outline: as §2
[7] = molecular target: T1, Androgen receptor (Homo sapiens); assay: Antiandrogenic activity against human LNCaP cell line by AR transactivation assay in presence of […] at 5 uM; type: functional, cell-based; outline: as §1
[8] = Homo sapiens, PC-3, read-out: IC50

SMILES | IC50 [2] [µM] | IC50 [3, 8] [µM] | also measured
CCO/C(O)=C/C=C(C(=O)/C=C/c1ccc(OC2CCCCO2)c(OC)c1)C(=O)/C=C/c1ccc(OC2CCCCO2)c(OC)c1 (stereo not drawn) | 2.6 | 3.1 | Activity [1]: 54%; Activity [4]: 46%
CCOC(=O)CC/C(C(C)=O)=C(O)\C=C\c1ccc(O)c(OC)c1 | 51.5 | 43.7 | –
COc1ccc(/C=C/C(=O)/C=C(O)/C=C/c2ccc(OC)c(OC)c2)cc1OC | 1.3 | 1.1 | –
COc1ccc(/C=C/C(O)=C/C(C)=O)cc1O | 5.3 | 6.1 | –
COc1ccc(/C=C/C(O)=C/C(C)=O)cc1OC | 6.6 | 7 | –
COc1ccc(/C=C/C(=O)/C=C(O)/C=C/c2ccc(OC)cc2OC)c(OC)c1 | 11.8 | – | inhibition at 20 µg/mL [5]: 45%
CCNC(=O)/C=C/C(C(=O)/C=C/c1ccc(OC)c(OC)c1)=C(O)\C=C\c1ccc(OC)c(OC)c1 | 0.6 | 1.2 | –
COc1cc(/C=C/C(=O)/C=C(O)/C=C/c2ccc(OC)c(OC)c2)ccc1O | 3.3 | 6 | –
COc1ccc(/C=C/C(=O)NC(=O)/C=C/c2ccc(OC)c(OC)c2)cc1OC | 2.2 | > 10 | inhibition at 20 µg/mL [5]: 36%
COc1cc(/C=C/C(=O)/C=C(O)/C=C/c2ccc(OCC=C(C)C)c(OC)c2)ccc1OCC=C(C)C | 6.1 | > 19.8 | inhibition at 20 µg/mL [5]: 41%
COc1cc(/C=C/C(O)=C/C(=O)/C=C/c2ccc(CO)o2)ccc1O | 7.3 | 9 | –
CCO/C(O)=C/C=C(C(=O)/C=C/c1ccc(OC)c(OC)c1)C(=O)/C=C/c1ccc(OC)c(OC)c1 | 0.2 | 1 | Activity [6]: 40%; Activity [7]: 6%
COc1ccc(/C=C/C(=O)/C=C(O)/C=C/c2ccc(OC)c(OC)c2OC)c(OC)c1OC | 4.8 | 8.1 | –
CCOC(=O)CCC(F)(C(=O)/C=C/c1ccc(OC2CCCCO2)c(OC)c1)C(=O)/C=C/c1ccc(OC2CCCCO2)c(OC)c1 (stereo not drawn) | 7.3 | 6.3 | –
COc1cc(/C=C/C=C/C(=O)/C=C(O)/C=C/C=C/c2ccc(O)c(OC)c2)ccc1O | 4.4 | 10.6 | –
Cc1cc(/C=C/C(=O)/C=C(O)/C=C/c2ccc(O)c(C)c2)ccc1O | 1.8 | – | IC50 ([3]; pc-3): 4.8 µM
COc1ccc(/C=C/C(O)=C/C(=O)/C=C/c2ccc(OC)c(OC)c2OC)cc1OC | 7.7 | 9.1 | –
COc1ccc(/C=C/C(O)=C/C(C)=O)c(OC)c1 | 9.9 | 12.3 | –
COc1cc(/C=C/C(O)=C/C(=O)/C=C/c2cccs2)ccc1O | 6.3 | 7.7 | –
COc1cc(/C=C/C(=O)CC(=O)/C=C/c2ccc(O)c(OC)c2)ccc1O [CURCUMIN] | 3.8 | 7.7 | –
COc1cc(/C=C/C(=O)/C(C(C)=O)=C(O)/C=C/c2ccc(O)c(OC)c2)ccc1O | 8.8 | 23.4 | –
COc1ccc(/C=C/C(=O)/C=C/c2ccc(OC)cc2OC)c(OC)c1 | 21.8 | 18.7 | –
COc1ccc(CCC(=O)CC(O)CCc2ccc(OC)c(OC)c2)cc1OC (stereo not drawn) | 10.8 | – | inhibition at 20 µg/mL [5]: 33%

SMILES | IC50 [2] [µM] | IC50 [3, 8] [µM] | also measured
CCOC(=O)CC\C(C(=O)/C=C/C=C/c1ccc(O)c(OC)c1)=C(O)/C=C/C=C/c1ccc(O)c(OC)c1 | 3.1 | 6.4 | –
COc1cc(/C=C/C(=O)/C=C/c2ccc(O)c(OC)c2)ccc1O | 1.4 | 2.4 | –
CCOC(=O)CCC(F)(C(=O)/C=C/c1ccc(O)c(OC)c1)C(=O)/C=C/c1ccc(O)c(OC)c1 | 6.3 | 9.8 | –
COc1ccc(/C=C/C(=O)CC(O)/C=C/c2ccc(OC)c(OC)c2)cc1OC (stereo not drawn) | 17.7 | 18.4 | –
COc1ccc(/C=C/C(=O)C(/C=C/CO)=C(O)/C=C/c2ccc(OC)c(OC)c2)cc1OC | 0.2 | 1.3 | –
COc1ccc(/C=C/C(=O)C(C)(F)C(=O)/C=C/c2ccc(OC)c(OC)c2)cc1OC | 6.4 | 4.6 | –
COc1ccc(/C=C/C(=O)C(C)C(=O)/C=C/c2ccc(OC)c(OC)c2)cc1OC | 5.8 | 3.5 | –
COc1cc(OC)c(OC)cc1/C=C/C(O)=C/C(C)=O | 12.5 | 10.5 | –
COc1ccc(/C=C/C(=O)/C=C(O)/C=C/c2ccc(OC)c(C)c2)cc1C | 7.7 | > 27.4 | inhibition at 20 µg/mL [5]: 44%
CCOc1ccc(/C=C/C(=O)/C=C(O)/C=C/c2ccc(OCC)c(OC)c2)cc1OC | 6.5 | 20.3 | –
COc1ccc(/C=C/C(O)=C/C(=O)/C=C/c2ccc(OC)c(OC)c2)cc1O | 4.8 | 5.5 | –
CCO/C(O)=C/C=C(C(=O)/C=C/c1ccc(O)c(OC)c1)C(=O)/C=C/c1ccc(O)c(OC)c1 | 7 | 11.7 | –
COc1ccc(/C=C/C(=O)C(/C=C/C#N)=C(O)/C=C/c2ccc(OC)c(OC)c2)cc1OC | 0.2 | 0.7 | Activity [6]: 68%; Activity [7]: 42%
COc1cc(/C=C/C(O)=C/C(C)=O)ccc1O | 6.2 | 8 | –
COc1cc(OC)c(OC)cc1/C=C/C(=O)/C=C(O)/C=C/c1cc(OC)c(OC)cc1OC | 2.9 | 2.4 | –
COc1ccc(/C=C/C(=O)/C=C/c2ccc(OC)c(OC)c2)cc1OC | 3.4 | 3.8 | –
CCOC(=O)CC/C(C(=O)/C=C/c1ccc(OC)c(OC)c1)=C(O)\C=C\c1ccc(O)c(OC)c1 | 2.1 | 6.3 | –
COc1cc(/C=C/C(O)=C/C(=O)/C=C/c2ccc[nH]2)ccc1O | 13.6 | 15.4 | –
CCOC(=O)CC/C(C(=O)/C=C/c1ccc(O)c(OC)c1)=C(O)\C=C\c1ccc(O)c(OC)c1 | 1.5 | 5.1 | Activity [6]: 13%; Activity [7]: 4%
COc1cc(OC)c(OC)cc1/C=C/C(=O)/C=C(O)/C=C/c1ccc(OC)c(OC)c1 | 8.6 | 8.2 | –
CCOC(=O)CC/C(C(=O)/C=C/c1ccc(OC2CCCCO2)c(OC)c1)=C(O)\C=C\c1ccc(OC2CCCCO2)c(OC)c1 (stereo not drawn) | 4.2 | 12.3 | –
COc1ccc(/C=C/C(=O)/C=C(O)/C=C/c2ccc(OC)c(O)c2)cc1O | 10.9 | 8.6 | –
COc1ccc(/C=C/C(O)=C/C(C)=O)c(OC)c1OC | 5.8 | 7.8 | –
